In brackets after ≈: the same amount, converted by molar mass.
Tests used:
HEL [1] = assay: Antiviral activity against HEL cells by measuring minimum cytotoxic concentration that causes a microscopically detectable alteration of normal cell morphology after 2 day of treatment.; type: functional; settings: Homo sapiens, 48 h
MOLT-4 [2] = assay: Giant cell formation between HIV-2 (LAV-2 rod) infected HUT-78 cells and uninfected MOLT-4(clone-8)cells; type: functional, cell-based; settings: Homo sapiens
How it was run: (§1)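 Syncytium assay: HUT-78 cells persistently infected with HIV-1 (HTLV-IIIB) or HIV-2 (LAV-2ROD) were co-cultured with uninfected MOLT-4 (clone 8) cells, and giant-cell formation was scored. Compounds tested as ammonium salts. Values are means of at least two experiments.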

[3] = target: Human immunodeficiency virus type 1 integrase (Human immunodeficiency virus 1, UniProt Q7ZJM1); assay: Inhibition of HIV -1 Integrase
How it was run: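 Purified HIV-1 integrase. 3'-processing and strand-transfer (integration) activities were measured with synthetic double-stranded oligonucleotides mimicking viral DNA ends. Compounds tested as ammonium salts. Values are means of at least two experiments.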

[4] = target: Human immunodeficiency virus type 1 protease (Human immunodeficiency virus 1, UniProt Q72874); assay: Inhibition of HIV -1 protease
How it was run: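 Purified HIV-1 protease with the peptide substrate Ala-Ser-Glu-Asn-Tyr-Pro-Ile-Val-Glu-amide. Cleavage quantified by reverse-phase HPLC. Compounds tested as ammonium salts. Values are means of at least two experiments.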

Vero [5] = assay: Antiviral activity against Vero cells by measuring minimum cytotoxic concentration that causes a microscopically detectable alteration of normal cell morphology after 2 day of treatment.; type: functional; settings: Chlorocebus sabaeus, 48 h
HEL [6] = assay: Antiviral activity was determined against Vesicular stomatitis virus in HEL cells by measuring concentration required to reduce virus induced cytopathogenicity by 50%.; type: functional, cell-based; settings: Homo sapiens
HEL [7] = assay: Antiviral activity was determined against Herpes simplex virus -1 TK- in HEL cells by measuring concentration required to reduce virus induced cytopathogenicity by 50%.; type: functional, cell-based; settings: Homo sapiens
HEL [8] = assay: Antiviral activity was determined against (Herpes simplex virus -2) by concentration required to reduce virus induced cytopathogenicity by 50%.; type: functional, cell-based; settings: Homo sapiens
Vero [9] = assay: Antiviral activity was determined against Junin virus in Vero cells by measuring concentration required to reduce virus induced cytopathogenicity by 50%.; type: functional, cell-based; settings: Chlorocebus sabaeus
HeLa [10] = assay: Antiviral activity was determined against Respiratory syncytial virus(strain Long) in HeLa cells by measuring concentration required to reduce virus induced cytopathogenicity by 50%.; type: functional, cell-based; settings: Homo sapiens
How it was run: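 RSV cytopathicity in HeLa cells. Compound added immediately after virus infection and left in the culture. Virus-induced cytopathogenicity scored at day 5 post-infection. IC50 in μg/mL.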

MT4 [11] = assay: Viral cytopathicity against HIV -I (HTLV-IIIb) strain determined in MT-4 cells; type: functional, cell-based; settings: Homo sapiens
MT4 [12] = assay: Cytotoxical effect against MT-4 cell lines was determined by reduction of cellular viability; type: functional; settings: Homo sapiens
How it was run: (§2)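 Compounds tested as ammonium salts. Cytotoxicity in CEM-SS, MT-4 or PBL cultures taken from the reduction in cellular viability. Values are means of at least two separate experiments.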

Homo sapiens [13] = species on record: Homo sapiens; assay: Inhibition of p24 production in Peripheral blood lymphocytes; type: functional, organism-based
How it was run: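 Phytohemagglutinin-stimulated peripheral blood lymphocytes infected with HIV-1 WUJO. Read-out is virion-associated p24 production. Compounds tested as ammonium salts. Values are means of at least two experiments.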

HEL [14] = assay: Antiviral activity was determined against Vaccinia virus in HEL cells by measuring concentration required to reduce virus induced cytopathogenicity by 50%.; type: functional, cell-based; settings: Homo sapiens
Homo sapiens [15] = species on record: Homo sapiens; assay: Cytotoxical effect against PBL cell lines was determined by reduction of cellular viability; type: functional; how it was run: as §2
MDCK [16] = assay: Antiviral activity against MDCK cells by measuring minimum cytotoxic concentration that causes a microscopically detectable alteration of normal cell morphology after 2 day of treatment.; type: functional; settings: Canis lupus familiaris, 48 h
CCRF-CEM = assay: Cytotoxical effect against CEM cell lines was determined by reduction of cellular viability; type: functional; settings: Homo sapiens; how it was run: as §2
MOLT-4 [17] = assay: Giant cell formation between HIV-1 (HTLV-IIIB) infected HUT-78 cells and uninfected MOLT-4(clone-8)cells; type: functional, cell-based; settings: Homo sapiens; how it was run: as §1
HEL [18] = assay: Antiviral activity was determined against Herpes simplex virus -1 TK-/TK+ in HEL cells by measuring concentration required to reduce virus induced cytopathogenicity by 50%.; type: functional, cell-based; settings: Homo sapiens
HEL [19] = assay: Antiviral activity was determined against Human cytomegalovirus (strain Davis) in HEL cells by measuring concentration required to reduce virus induced cytopathogenicity by 50%.; type: functional, cell-based
HeLa [20] = assay: Antiviral activity against HeLa cells by measuring minimum cytotoxic concentration that causes a microscopically detectable alteration of normal cell morphology after 2 day of treatment.; type: functional; settings: Homo sapiens, 48 h
HEL [21] = assay: Antiviral activity was determined against Herpes simplex virus -1 in HEL cells by measuring concentration required to reduce virus induced cytopathogenicity by 50%.; type: functional, cell-based; settings: Homo sapiens
MDCK [22] = assay: Antiviral activity was determined against Influenza virus A(strain Ishikawa) in MDCK cells by measuring concentration required to reduce virus induced cytopathogenicity by 50%.; type: functional, cell-based; settings: Canis lupus familiaris
How it was run: (§3)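 Tested in MDCK cells, with compound applied right after infection and left on. Cytopathic effect of influenza A (Ishikawa) or B (Singapore) was read at day 5 pi. IC50 is the concentration halving cytopathogenicity, in µg/mL.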

MDCK [23] = assay: Antiviral activity was determined against Influenza virus B(strain Singapore) MDCK cells by measuring concentration required to reduce virus induced cytopathogenicity by 50%.; type: functional, cell-based; settings: Canis lupus familiaris; how it was run: as §3
Vero [24] = assay: Antiviral activity was determined against Tacaribe virus in Vero cells by measuring concentration required to reduce virus induced cytopathogenicity by 50%.; type: functional, cell-based; settings: Chlorocebus sabaeus
MT4 [25] = assay: Viral cytopathicity against HIV -2 (LAV-2 rod)strain determined in MT-4 cells; type: functional, cell-based; settings: Homo sapiens

Chain of Human immunodeficiency virus type 1 integrase (Q7ZJM1 whole entry): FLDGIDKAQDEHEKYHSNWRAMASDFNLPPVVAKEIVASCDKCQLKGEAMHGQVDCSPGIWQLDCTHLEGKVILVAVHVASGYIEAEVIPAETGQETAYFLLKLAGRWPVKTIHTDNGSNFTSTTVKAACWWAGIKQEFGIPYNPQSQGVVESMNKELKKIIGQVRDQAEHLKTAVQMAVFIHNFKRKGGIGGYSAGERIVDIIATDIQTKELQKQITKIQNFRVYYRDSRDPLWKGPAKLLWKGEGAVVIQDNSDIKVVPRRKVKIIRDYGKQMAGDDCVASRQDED

SMILES | MCC (HEL [1]) [µg/mL] | IC50 (MOLT-4 [2]) [µM] | IC50 [3] [µM] | IC50 [4] [µM] | MCC (Vero [5]) [µg/mL] | IC50 (HEL [6]) [µg/mL] | IC50 (HEL [7]) [µg/mL] | IC50 (HEL [8]) [µg/mL] | IC50 (Vero [9]) [µg/mL] | IC50 (HeLa [10]) [µg/mL] | IC50 (MT4 [11]) [µM] | CC50 (MT4 [12]) [µM] | IC50 (Homo sapiens [13]) [µM] | IC50 (HEL [14]) [µg/mL] | CC50 (Homo sapiens [15]) [µM] | CC50 (CCRF-CEM) [µM] | IC50 (MOLT-4 [17]) [µM] | IC50 (HEL [18]) [µg/mL] | IC50 (HEL [19]) [µg/mL] | IC50 (HEL [21]) [µg/mL] | also measured
O=C(O)c1cc(C(=CCC23CC4CC(CC(C4)C2)C3)c2cc(Cl)c(O)c(C(=O)O)c2)cc(Cl)c1O | 50 | > 40 | 7 | 0.37 | 50 | > 5 | > 5 | > 20 | > 20 | 4 (≈ 7.73 µM) | > 40 | > 40 | 148 | > 5 | 185 | 105 | > 40 | > 5 | 11 (≈ 21.3 µM) | > 5 | MCC (MDCK [16]): 4 µg/mL; MCC (HeLa [20]): 20 µg/mL; IC50 (MDCK [22]): > 4 µg/mL; IC50 (MDCK [23]): > 4 µg/mL; IC50 (Vero [24]): > 20 µg/mL
CC(CCC=C(c1cc(Cl)c(O)c(C(=O)O)c1)c1cc(Cl)c(O)c(C(=O)O)c1)[C@H]1CC[C@H]2[C@@H]3CC[C@@H]4CCCC[C@]4(C)[C@H]3CC[C@]12C (stereo partly specified) | 50 | 40 | 2.2 | 1.5 | 20 | > 20 | > 20 | > 20 | > 5 | 4 (≈ 5.85 µM) | 27.2 | 31.4 | 39 | 13 (≈ 19 µM) | 135 | 69.5 | 24 | > 20 | > 20 | > 20 | MCC (MDCK [16]): 20 µg/mL; IC50 (MT4 [25]): > 31.3 µM; MCC (HeLa [20]): 100 µg/mL; IC50 (MDCK [22]): > 12 µg/mL; IC50 (MDCK [23]): > 20 µg/mL; IC50 (Vero [24]): > 5 µg/mL
CC(C)CCCC(C)[C@H]1CC[C@H]2[C@@H]3CCC4C[C@@H](CCC=C(c5cc(Cl)c(O)c(C(=O)O)c5)c5cc(Cl)c(O)c(C(=O)O)c5)CC[C@]4(C)[C@H]3CC[C@]12C (stereo partly specified) | > 100 | 25 | 25 | 1.5 | – | 10 (≈ 13 µM) | > 20 | 7.4 (≈ 9.64 µM) | – | – | 1.8 | > 125 | 33 | > 20 | 67 | > 200 | 25 | 20 (≈ 26 µM) | 2.7 (≈ 3.52 µM) | 10 (≈ 13 µM) | IC50 (MT4 [25]): 4 µM
CC(CCC=C(c1cc(Cl)c(O)c(C(=O)O)c1)c1cc(Cl)c(O)c(C(=O)O)c1)[C@H]1CC[C@H]2[C@@H]3CC[C@@H]4CC(F)(F)CC[C@]4(C)[C@H]3CC[C@]12C (stereo partly specified) | 50 | 24 | 2.2 | 0.39 | 20 | > 20 | > 20 | > 20 | > 5 | 4 (≈ 5.56 µM) | 27.7 | 34 | 24 | 20 (≈ 27.8 µM) | 69.5 | 38.5 | 8 | > 20 | 11 (≈ 15.3 µM) | 20 (≈ 27.8 µM) | MCC (MDCK [16]): 12 µg/mL; IC50 (MT4 [25]): 3.5 µM; MCC (HeLa [20]): 20 µg/mL; IC50 (MDCK [22]): > 12 µg/mL; IC50 (MDCK [23]): > 12 µg/mL; IC50 (Vero [24]): > 5 µg/mL
CC(C)CCCC(C)[C@H]1CC[C@H]2[C@@H]3CCC4CC(=C(c5cc(Cl)c(O)c(C(=O)O)c5)c5cc(Cl)c(O)c(C(=O)O)c5)CC[C@]4(C)[C@H]3CC[C@]12C (stereo partly specified) | > 50 | 24 | > 100 | 0.35 | 200 | > 20 | > 20 | 12 (≈ 16.5 µM) | 16 (≈ 22 µM) | 20 (≈ 27.6 µM) | 2.5 | 36.7 | 59.3 | > 20 | 78 | > 200 | 24 | > 20 | 2.35 (≈ 3.24 µM) | > 20 | MCC (MDCK [16]): > 200 µg/mL; IC50 (MT4 [25]): 6 µM; MCC (HeLa [20]): 100 µg/mL; IC50 (MDCK [22]): 14 µg/mL (≈ 19.3 µM); IC50 (MDCK [23]): > 200 µg/mL; IC50 (Vero [24]): 20 µg/mL (≈ 27.6 µM)

Source: ChEMBL document CHEMBL1128227, “Cosalane analogues with enhanced potencies as inhibitors of HIV-1 protease and integrase” (J Med Chem, 1995)
